Compound activity deposited in PubChem BioAssay by several laboratories.
Most compounds without a hit are left out; they make up all but 1.3% or so of the library.
PfG6PD inh – PfG6PD enzyme inhibitors, primary screen, biochemical, fluorescence intensity, uHTS; glucose-6-phosphate dehydrogenase-6-phosphogluconolactonase (Plasmodium falciparum 3D7); PfGluPho enzyme, NADPH resazurin-diaphorase fluorescence; inhibition, % at 20 µM; actives 0.78% (n = 350,000);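 active = inhibition reaching at least a set limit at 20 µM in the primary screen, cut at about 59% in these data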;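 also: 0% = DMSO wells with substrate and 100% = DMSO wells lacking glucose-6-phosphate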
HKDC1 inhibitor – HKDC1 hexokinase inhibitors, primary screen, biochemical, fluorescence, uHTS | Q2TB90 | recombinant HKDC1, G6PDH/diaphorase resazurin coupled fluorescence | inhibition, % at 20 µM | actives 0.16% (n = 340,000);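 active = inhibition above about 35% when tested at 20 µM, limit read from the data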;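 also: plate controls were DMSO wells with enzyme for no effect and DMSO wells lacking enzyme for full effect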
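test system = in-house recombinant HK5 (HKDC1) enzyme | amount = HKDC1 at 5 µg/mL | control set = DMSO-enzyme wells negative, buffer-substituted wells positive | compound = one dose of 20 µM, 1% DMSO | schedule = reaction time 90 min, room temperature, protected from light | technique = resorufin fluorescence at 613 nm | reagent = glucose with 1 mM ATP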
TbHK1 inh – Trypanosoma brucei hexokinase 1 inhibitors, primary screen, biochemical, G6PDH-coupled NADH absorbance, MLSCN library | recombinant TbHK1, G6PDH-coupled NADH A340 | actives 0.11% (n = 220,000) | inhibition, % at 10 µM | hexokinase 1 [Trypanosoma brucei] | AID 1430, 2008;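 active = inhibition of 50% or more in the single-dose primary screen; inactive = inhibition below 50%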
Diaph inh CS – diaphorase inhibitors and chemical oxidizers, primary screen, counter-screen for diaphorase-coupled primary assays, biochemical, uHTS, resorufin fluorescence | AID 1217, 2008 | diaphorase resazurin-to-resorufin fluorescence, NADH, 16 min; bacterial (C. kluyveri) enzyme, not human | inhibition, % at 20 µM | actives 0.69% (n = 190,000);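 active = primary screen inhibition at 20 µM above a set limit, cut at about 50% in these data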;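 also: plate controls were DMSO with full reaction for no effect and wells lacking NADH for full effect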
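Benchmarks: positive control wells lacking NADH, neutral wells with DMSO only. System: bacterial diaphorase enzyme (C. kluyveri). Input: 0.14 U/mL diaphorase, enzyme working solution. Detection: resorufin fluorescence, excitation 544 nm, emission 590 nm. Times: 16-min room-temperature incubation before reading.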
G6PDH counter – L. mesenteroides G6PDH inhibitors, counter-screen for G6PDH-coupled screening assays, biochemical, Leuconostoc mesenteroides enzyme | glucose-6-phosphate dehydrogenase [Leuconostoc mesenteroides] | Purified L. mesenteroides G6PDH, diaphorase/resazurin coupled fluorescence, 45 min | inhibition, % at 5 µM | actives 0.12% (n = 200,000) | AID 1020, 2008; in the data active = inhibition above about 50%
* = called active by the depositor.

For CCn1c(SCC(=O)c2c(N)n(C)c(=O)n(C)c2=O)nc2sc(C)c(C)c2c1=O the results were Diaph inh CS 12.7 and G6PDH counter 6.1.
`CCOc1ccc2[nH]c3c(NCCOC)ncnc3c2c1` gave PfG6PD inh 6.8 and HKDC1 inhibitor 0.6.
C#CCOCCOCCOCCNc1nc(N2CCN(C(=O)CCCCCCCCCCNC(=O)[C@H]([C@@H](C)CC)n3cc(CCCCN=C(N)N)nn3)CC2)nc(N2CCN(C(=O)CCCCCCCCCCNC(=O)[C@H](CCCCN)n3cc(C)nn3)CC2)n1 was read as PfG6PD inh 72.1* and HKDC1 inhibitor 9.7.
Nc1nc(=S)[nH]c2c1C1(CCCCC1)Cc1ccccc1-2 was read as PfG6PD inh -3.5, HKDC1 inhibitor 16.0, TbHK1 inh -8.6, Diaph inh CS 53.2* and G6PDH counter -8.2.
Screening CSc1nc(=S)c2[nH]c(=S)[nH]c2[nH]1 returned PfG6PD inh 87.8*, HKDC1 inhibitor 3.9 and TbHK1 inh -12.8.
O=C1CC(c2ccccc2)Sc2nc3ccccc3n21 (centres undefined) was read as PfG6PD inh -7.3, HKDC1 inhibitor 3.3, TbHK1 inh 1.5, Diaph inh CS 13.9 and G6PDH counter -2.0.
For CCN1CCN(c2ccc(S(=O)(=O)N3CCOCC3)cc2NC(=O)/C=C/c2ccc(OC)cc2OC)CC1 the results were PfG6PD inh 1.3 and HKDC1 inhibitor 0.3.
For NC(=O)C1CCN(c2nc(-c3ccc(Br)cc3)cs2)CC1 the results were PfG6PD inh 3.2, HKDC1 inhibitor 11.2, TbHK1 inh -3.5, Diaph inh CS -5.5 and G6PDH counter 0.0.
For CC1=C(C)/C(=N\OS(=O)(=O)c2ccc(C)cc2)C=CC1=O the results were PfG6PD inh 107.6*, HKDC1 inhibitor 14.7, TbHK1 inh 2.5, Diaph inh CS 101.1* and G6PDH counter 31.6.
`CCN(C(=O)C(C)N1C(=O)/C(=C/c2ccco2)SC1=S)C1CCS(=O)(=O)C1` (centres undefined) gave PfG6PD inh 33.0 and HKDC1 inhibitor 10.7.
CN(C(=S)NC(=O)C12CC3CC(CC(C3)C1)C2)c1ccc(O)cc1 was read as PfG6PD inh 102.8* and HKDC1 inhibitor 12.9.
O=C(NC1CCCCCCC1)c1ccc(Br)o1 was read as PfG6PD inh 4.8 and HKDC1 inhibitor -2.8.
For CC(=O)Nc1cccc(NC(=O)Cc2cccs2)c1 the results were PfG6PD inh -4.4 and HKDC1 inhibitor -1.4.
Screening CC(=O)NC(c1ccc(Cl)cc1)c1c(O)ccc2ccc(O)cc12 (centres undefined) returned PfG6PD inh 38.7, HKDC1 inhibitor 1.6, TbHK1 inh 6.2, Diaph inh CS 26.3 and G6PDH counter 54.1*.
`Cc1ccc(Cl)cc1NC(=O)C1COc2ccccc2O1` (centres undefined) gave PfG6PD inh 2.1 and HKDC1 inhibitor -4.3.
`C/C(=N/NC(=O)c1cc(O)c(O)c(O)c1)c1ccc([N+](=O)[O-])cc1` gave PfG6PD inh 38.0, HKDC1 inhibitor 19.1, TbHK1 inh -2.2, Diaph inh CS 75.2* and G6PDH counter 8.6.
For CCN1CCc2c(sc(N)c2C#N)C1 the results were PfG6PD inh 5.7, HKDC1 inhibitor 4.3, TbHK1 inh -23.0, Diaph inh CS 11.0 and G6PDH counter -20.7.
For O=C1C(=O)N(c2cccc(Cl)c2)C(c2ccccc2[N+](=O)[O-])/C1=C(\O)c1ccccc1 (centres undefined) the results were PfG6PD inh 34.2, HKDC1 inhibitor -2.8, TbHK1 inh -12.9, Diaph inh CS 14.7 and G6PDH counter 1.1.
Screening CC(C)[C@H](NC(N)=O)C(=O)NCCc1ccc(Cl)cc1 returned PfG6PD inh -17.5, HKDC1 inhibitor 11.8, TbHK1 inh 3.7, Diaph inh CS 66.8* and G6PDH counter -1.8.
Screening CCCNC(=O)C1(CC2CC(c3ccccc3)=NO2)CCN(C(=O)C2CCCC2)CC1 (centres undefined) returned PfG6PD inh -12.9 and HKDC1 inhibitor -5.0.
`Cc1ccc(-c2n[nH]c(=S)n2/N=C/C=C\c2ccccc2[N+](=O)[O-])cc1` gave PfG6PD inh 17.6, HKDC1 inhibitor -1.5, TbHK1 inh 23.5, Diaph inh CS 66.2* and G6PDH counter -6.9.
`O=C1C2C3C=CC(CO)(O3)C2C(=O)N1c1ccccc1-c1ccccc1` (centres undefined) gave PfG6PD inh 82.2*, HKDC1 inhibitor -4.4, TbHK1 inh 1.6, Diaph inh CS 17.1 and G6PDH counter -1.9.
O=C1C(=O)N(c2ccccc2)C(c2ccccc2[N+](=O)[O-])/C1=C(\O)c1ccccc1 (centres undefined) was read as PfG6PD inh 10.2, HKDC1 inhibitor 1.0, TbHK1 inh -24.5, Diaph inh CS 51.3* and G6PDH counter 13.3.
COc1ccc(NC(=O)COC(=O)COc2cccc(Br)c2)cc1OC was read as PfG6PD inh 3.8, HKDC1 inhibitor 2.0, TbHK1 inh 4.7, Diaph inh CS 14.6 and G6PDH counter 6.6.
Screening COc1cc(CN2CCN(c3ccccc3F)CC2)cc(OC)c1O returned PfG6PD inh -9.2, HKDC1 inhibitor -0.5, TbHK1 inh 0.8, Diaph inh CS 40.4 and G6PDH counter 53.5*.
Screening CC(=O)NCCCNS(=O)(=O)c1ccc(C)cc1 returned PfG6PD inh 5.1, HKDC1 inhibitor -5.8, TbHK1 inh -16.0, Diaph inh CS 67.0* and G6PDH counter -0.3.
CCc1ccc(NC(=O)C2CCN(S(=O)(=O)c3c(C)noc3/C=C/N(C)C)CC2)cc1 was read as PfG6PD inh 14.4 and HKDC1 inhibitor 6.3.
`COc1ccccc1C=NNC(=O)NN=Cc1ccccc1OC` gave PfG6PD inh -8.0 and HKDC1 inhibitor -4.1.
Screening Cc1ccccc1-n1c(SC/C(O)=C(\C#N)c2nc3ccccc3[nH]2)nnc1-c1ccncc1 returned PfG6PD inh -0.9, HKDC1 inhibitor 4.4, TbHK1 inh -16.3, Diaph inh CS 42.8 and G6PDH counter -0.7.
Screening CC12CCC(C(=O)N(CSC(=S)N/N=C\c3ccccc3)C1=O)C2(C)C (centres undefined) returned PfG6PD inh 6.5, HKDC1 inhibitor -19.8, TbHK1 inh -10.5, Diaph inh CS 57.7* and G6PDH counter -1.7.
Screening O=C(O)c1ccccc1N=Nc1c(O)[nH]c2ccc([N+](=O)[O-])cc12 returned PfG6PD inh -9.0 and HKDC1 inhibitor 37.1*.
